TAAR1 agonist: agonists of human TAAR1. Q96RJ0. CHO RD-HGA16 TAAR1, Fluo-8 calcium fluorescence; vehicle wells 0%, saturating PEA agonist 100%. activation, % at 3 µM. actives 0.99% (n = 360,000). AID 624467;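 active = activation above the mean activation of all test compounds in the run plus 3 SD, cut at about 38% in these data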
Target sequence (Q96RJ0 whole entry, looked up): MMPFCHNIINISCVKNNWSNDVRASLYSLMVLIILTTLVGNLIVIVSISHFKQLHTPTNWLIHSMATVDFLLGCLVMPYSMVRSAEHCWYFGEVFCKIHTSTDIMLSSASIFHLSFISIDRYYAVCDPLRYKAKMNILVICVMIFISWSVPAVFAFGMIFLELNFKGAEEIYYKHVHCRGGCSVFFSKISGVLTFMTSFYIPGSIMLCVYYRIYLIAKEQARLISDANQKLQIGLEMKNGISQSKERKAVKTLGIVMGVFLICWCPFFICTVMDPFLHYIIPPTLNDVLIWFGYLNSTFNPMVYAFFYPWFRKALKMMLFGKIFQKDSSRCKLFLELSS
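Benchmarks: low control DMSO, high control PEA (EC100); System: CHO RD-HGA16 cells carrying human TAAR1 plus Gα16; Detection: Fluo-8 fluorescence, 5 s baseline then 140 s kinetic read; Schedule: 17-24 h plating, Fluo-8 75 min 37 °C, 30 min RT; Read-out basis: % activation from peak over basal fluorescence ratio, DMSO-to-PEA scaled.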
HCV core dimer: blocks dimerization of HCV core protein; AID 1899; inhibition, % at 5 µM; actives 0.33% (n = 300,000); TR-FRET GST/Flag-core106 dimerization, 1536-well;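 active = inhibition above the mean of all tested compounds plus 3 SD, set per screening campaign, cut at about 45% in these data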
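System – GST-tagged and Flag-tagged HCV core protein residues 1-106 · Repeats – one well for each compound · Technique – TR-FRET 671 and 617 nm emission · Doses – one concentration, 5 µM, in 0.5% DMSO · Times – 4 h, 22.5 °C incubation · Also added – Eu donor and XL665 acceptor anti-tag antibodies · Measure – percent inhibition of core106 dimerization signal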
TAAR1 antagonist: human TAAR1 antagonism; inhibition, % at 3 µM; Q96RJ0; actives 1.5% (n = 360,000); CHO RD-HGA16 TAAR1, Fluo-8 calcium fluorescence, antagonist;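 active = inhibition above a per-plate cutoff, the mean inhibition of test compounds on that plate plus 3 SD, cut at about 49% in these data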
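Assay system: RD-HGA16 CHO cells with stable hTAAR1 and Gα16 / Reagent: EC80 β-phenethylamine stimulus / Doses: 3 µM, single point / Timing: dye loading 75 min at 37 °C, then 30 min room temperature / Measured by: Fluo-8 intracellular calcium dye fluorescence, real-time kinetic reads / Controls: vehicle wells and EC80 agonist wells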
rCAG binder: molecules binding r(CAG) RNA repeats; r(CAG) RNA repeat, TO-PRO-1 dye displacement fluorescence; inhibition, % at 3 µM; actives 1.3% (n = 370,000); AID 651821;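 active = inhibition above the plate cutoff, the mean of all test compounds on that plate plus 3 SD, cut at about 35% in these data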;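 also: higher means more dye released from RNA so lower well fluorescence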
NS3 helicase inh: HCV NS3 helicase inhibition; inhibition, % at 10.9 µM; actives 0.56% (n = 290,000); NS3 helicase DNA unwinding, Cy5 molecular beacon fluorescence;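 active = inhibition above the mean of all tested compounds plus 3 SD, set per campaign, cut at about 35% in these data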
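Material: hepatitis C virus NS3 helicase domain fragment enzyme; measured by: Cy5 fluorescence, 0 and 60 min reads; control set: DMSO and thioflavine S; incubation: 60 min unwinding reaction at 25 °C after ATP addition; read-out basis: % inhibition from 60/0 min fluorescence ratio, DMSO 0%, thioflavine S 100%; repeats: singlicate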
Of the large screens only hits and unclear results are named; the others gave an inactive call. An excerpt weighted towards active compounds, which were near 3.7% of everything screened.

C=CCN1C(=O)[C@H](CC(=O)N2CCN(C(=O)C3CC3)CC2)[C@@]2(C(=O)OCC)CCCC=C12	none (no result: TAAR1 agonist, HCV core dimer, TAAR1 antagonist, NS3 helicase inh)
C=CCN1[C@H](Cc2ccccc2)COc2cc(F)ccc2S1(=O)=O	none (no result: TAAR1 agonist, HCV core dimer, TAAR1 antagonist, NS3 helicase inh)
COC(=O)c1c(NC(=O)COC(=O)c2ccc(NC(=O)CC#N)cc2)sc2c1CCCCC2	HCV core dimer 62
O=C(Nc1ccccc1C(F)(F)F)OCCCN1CCC2(CCC(c3ccccc3)CC2)C1=O (stereo not drawn)	none (no result: TAAR1 agonist, HCV core dimer, TAAR1 antagonist, NS3 helicase inh)
Cc1cccc(N2CCN(C(=O)CSc3ccsc3[N+](=O)[O-])CC2C)c1 (stereo not drawn)	HCV core dimer 57
Cc1cccc(N(CC(=O)Nc2ccccc2-c2ccccc2)S(=O)(=O)c2ccccc2)c1C	none
N#Cc1c(SCC(=O)Nc2cccc(F)c2)sc2c(O)cc(=O)[nH]c12	rCAG binder 60.7
CCOC(=O)C1=C(CSc2nc3c(cc2C#N)CN(C)CC3)OC(N)=C(C#N)C1c1ccccc1 (stereo not drawn)	HCV core dimer 52
CC(=O)c1c(C)[nH]c(C(=O)OCCCCN2C(=O)c3ccccc3C2=O)c1C	TAAR1 antagonist 72
O=C(CSc1nnc(COc2ccc(Cl)cc2Cl)o1)Nc1ccccn1	none
O=c1c2ccccc2nc(COc2ccccc2)n1/N=C/c1cn[nH]c1-c1ccccc1	TAAR1 antagonist 55
CCCCOc1ccc(C(=O)NC2CCCCN(Cc3cccc(Cl)c3)C2=O)cc1 (stereo not drawn)	none (no result: TAAR1 agonist, HCV core dimer, TAAR1 antagonist, NS3 helicase inh)
CCOC(=O)[C@]12CCCCC/C=C\1N(Cc1ccc(OC)cc1)C(=O)[C@H]2CC(=O)NCc1ccccc1	none (no result: TAAR1 agonist, HCV core dimer, TAAR1 antagonist, NS3 helicase inh)
COc1ccc(S(=O)(=O)Nc2ccc(S(=O)(=O)Nc3ccc(F)cc3)cc2)cc1C	rCAG binder 47
COc1ccccc1N(C(C)=O)C1=C(Cl)C(=O)c2ccccc2C1=O	TAAR1 antagonist 57 (no result: HCV core dimer, NS3 helicase inh)
CCc1c(C)sc2nc3c(C(=O)N4CCOCC4)cc(C(=O)c4ccccc4O)cn3c(=O)c12	none
O=C(Nc1cccc(S(=O)(=O)N2CCOCC2)c1)c1c2c(nc3ccccc13)CCC2	HCV core dimer 74.2
COc1cccc(-c2cnc3c(NC(C)=O)cc(-c4ccccc4OC)cn23)c1	TAAR1 antagonist 57 (no result: HCV core dimer, NS3 helicase inh)
Cc1c(CCC(=O)O)c(=O)oc2c(C)c3occ(-c4ccc(Cl)cc4)c3cc12	none (no result: HCV core dimer)
Cc1ccc(CNC(=O)C2COc3ccccc3O2)cc1 (stereo not drawn)	none
CC1=N/C(=C/c2ccco2)C(=O)O1	none (no result: HCV core dimer)
Cc1[nH]c2ccccc2c1/C=C/c1nc2ccccc2c(=O)n1CCO	TAAR1 antagonist 51
CC(C)NC(=O)NC(=O)COC(=O)c1c2c(nc3ccccc13)CCC2	TAAR1 antagonist 52
C=CCn1c(COc2ccc(C)cc2)nnc1SCC(=O)c1ccc(-c2ccccc2)cc1	none (no result: TAAR1 agonist, HCV core dimer, TAAR1 antagonist, NS3 helicase inh)
Cc1nn(-c2ccccc2)c2nc(N)c(C#N)c(-c3ccc(O)c(O)c3)c12	TAAR1 antagonist 51
Cc1ccc(S(=O)(=O)N2CCOCC2)cc1C(=O)NC(=S)N1CC(C)CC(C)C1 (stereo not drawn)	TAAR1 agonist 39
COc1ccccc1NC(=O)c1ccc(SCC(=O)NCc2ccccc2Cl)c([N+](=O)[O-])c1	HCV core dimer 53
COc1cc(C(=O)Nc2ccc(-c3nnc(-c4ccco4)o3)cc2)cc(OC)c1OC	TAAR1 antagonist 52
CCOC(=O)C1=C(CSc2nc3c(cc2C#N)CN(C)CC3)OC(N)=C(C#N)C1c1ccc(F)cc1 (stereo not drawn)	rCAG binder 50
CC(C)(C)c1ccc(OCc2ccc(C(=O)NCc3cccnc3)o2)cc1	TAAR1 antagonist 53
Cn1nc(CC(=O)Nc2ncc(Br)s2)c2ccccc2c1=O	TAAR1 agonist 44.2
C#CCNC(=O)C[C@@H]1C(=O)N(CCc2ccc(Cl)cc2)/C2=C/CCCCC[C@@]21C(=O)OCC	none (no result: TAAR1 agonist, HCV core dimer, TAAR1 antagonist, NS3 helicase inh)
COc1ccccc1-c1cccc(-c2nc(C(=O)N3CCCCC3)cc3c2[C@H](CCO)N(S(=O)C(C)(C)C)C3)c1 (stereo partly drawn)	TAAR1 antagonist 58 (no result: HCV core dimer, NS3 helicase inh)
Cc1cc(-c2nnc(SCC(=O)Nc3ccccc3C(F)(F)F)o2)c(C)n1-c1ccccc1	TAAR1 agonist 42
Cc1cc(C(=O)N/N=C/c2ccc(OC(=O)c3ccccc3Br)cc2)n[nH]1	TAAR1 antagonist 54
CC(C)c1ccc(N=c2c([N+](=O)[O-])nn(-c3ccc4c(c3)OCCO4)n2O)cc1	TAAR1 antagonist 64.3
CCCCCCc1c[nH]c2ccc(O)c(-c3ccccc3)c12	none (no result: TAAR1 agonist, HCV core dimer, TAAR1 antagonist, NS3 helicase inh)
CCOC(=O)CC[C@@]1(C(=O)OCC)C[C@@H](CC(=O)NCc2cccc3ccccc23)C(=O)N2CCCC=C21	none (no result: TAAR1 agonist, HCV core dimer, TAAR1 antagonist, NS3 helicase inh)
CCCN1Cc2cccc(C(=O)Nc3ccc4c(c3)OCO4)c2C1=O	none
COc1ccc(C(=O)/C=C/Nc2ccc(S(=O)(=O)Nc3cccc(C(C)=O)c3)cc2)cc1	TAAR1 antagonist 56
Cc1ccc2c(c1)N(CCCC(=O)NCc1ccc(F)cc1)C(=O)CO2	none (no result: TAAR1 agonist, HCV core dimer, TAAR1 antagonist, NS3 helicase inh)
O=C(Cn1c(-c2cncs2)nc2ccccc21)NCc1cccs1	none (no result: TAAR1 agonist, HCV core dimer, TAAR1 antagonist, NS3 helicase inh)
CCCC(C)NC(=S)NC(=O)c1cc(S(=O)(=O)N2CCOCC2)ccc1C (stereo not drawn)	none
CCc1nn2c(=O)cc(COc3ccc(/C=C4\C(=N)N5N=C(C)SC5=NC4=O)cc3)nc2s1	HCV core dimer 47
O=C1N[C@@H](c2ccccc2)COC(=O)[C@H](Cc2ccc(F)cc2)C/C=C\C[C@H]1CC(=O)N(CCO)Cc1ccccc1	none (no result: HCV core dimer, NS3 helicase inh)
O=C(NCCc1c[nH]c2ccccc12)OCc1cn(Cc2ccc(F)c(F)c2)nn1	none (no result: TAAR1 agonist, HCV core dimer, TAAR1 antagonist, NS3 helicase inh)
CCOC(=O)[C@]12CCCC3=C1N(CCC3)C(=O)[C@@H](CC(=O)N1CCN(C(=O)c3ccco3)CC1)C2	none (no result: TAAR1 agonist, HCV core dimer, TAAR1 antagonist, NS3 helicase inh)
CC(NC(=O)/C=C/c1ccco1)c1nc2ccccc2n1Cc1c(Cl)cccc1Cl (stereo not drawn)	none
CC(C)(C)OC(=O)N1CCCC(C(=O)Nc2cccc(C(=O)NCCCCc3ccccc3)c2)C1 (stereo not drawn)	TAAR1 antagonist 55.6 (no result: HCV core dimer, NS3 helicase inh)
Cc1nn(-c2ccc(F)cc2)c2nc(N)c(C#N)c(-c3ccc(O)c(O)c3)c12	TAAR1 antagonist 51 (no result: HCV core dimer)
CC1Cc2ccccc2N1Cc1nc2scc(-c3cccs3)c2c(=O)[nH]1 (stereo not drawn)	HCV core dimer 55
Oc1c(C=C2N=c3ccccc3=N2)sc(=S)n1C1CCCC1	none
OC(c1ccccc1)(c1ccccc1)C1CCN(CCCOc2ccc3c(c2)CCCC3)CC1	TAAR1 agonist 42 (no result: HCV core dimer, NS3 helicase inh)
CC(C)(C)c1ccc(-c2nnc(SCC(=O)Nc3ccccc3-c3ccccc3)n2Cc2ccco2)cc1	none (no result: TAAR1 agonist, HCV core dimer, TAAR1 antagonist, NS3 helicase inh)
Cc1cc(C(=O)N/N=C/c2cc(Br)ccc2OC(=O)c2ccccc2)n[nH]1	TAAR1 antagonist 51
CCc1nc2ccc(C(=O)NCc3ccccc3OC)cn2c1N(C)Cc1ccc(OC)cc1	TAAR1 antagonist 51 (no result: HCV core dimer, NS3 helicase inh)

Screening results as filed in PubChem.
